Test results reported in ChEMBL document CHEMBL1123382, “Potential tumor- or organ-imaging agents. 27. Polyiodinated 1,3-disubstituted and 1,2,3-trisubstituted triacylglycerols” (J Med Chem, 1986).
Where “and” joins values, the source holds several entries; their conditions need not be identical. Equal entries are not always repeated.

Columns and labels:
Rattus norvegicus [1] = test: Liver radioactivity after iv administration of compound (30 min) in rats; type: functional, organism-based
In short: (§1)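 Rats (3-5 per time point) dosed iv with about 5-30 μCi (9-83 μg) of 125I-labeled compound in saline containing Tween-20. Killed by exsanguination under ether at 5 min, 30 min or 24 h. Liver removed, minced, blotted and counted. Values are % administered dose per organ, based on each animal's actual liver weight, ± SEM.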

Rattus norvegicus [2] = test: Compound (125I labeled) was evaluated for the total radioactivity in high-density lipoprotein 5 min after intravenous administration.; type: functional
In short: (§2)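 Rat plasma taken 5 or 30 min after iv dosing of 125I-labeled compound (saline/Tween-20) and run on polyacrylamide gel electrophoresis. Gels sectioned and each section gamma-counted. Radioactivity in each band (stacking gel, lipoproteins, albumin, below-albumin) is given as % of total radioactivity applied to the gel.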

Rattus norvegicus [3] = test: Evaluated for the total radioactivity in below albumin at 30 min after intravenous administration.; type: functional; in short: as §2
Rattus norvegicus [4] = test: Biodistribution in Rat blood after 5 minutes of iv administration; type: ADME, organism-based; details: in vivo
In short: (§3)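 125I-labeled compound solubilized in normal saline with Tween-20 and given iv to rats, about 5-30 μCi (9-83 μg) per animal. Three to five rats per time point. Rats killed by exsanguination under ether anesthesia at 5 min, 30 min or 24 h. Organs minced, blotted free of blood and counted for radioiodine. Lines with "per g" are % administered dose per gram ± SEM.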

Rattus norvegicus [5] = test: Biodistribution in Rat heart after 5 minutes of iv administration; type: ADME, organism-based; details: in vivo; in short: as §3
Rattus norvegicus [6] = test: Compound (125I labeled) was evaluated for the total radioactivity in stacking gel 5 min after intravenous administration.; type: functional; in short: as §2
Rattus norvegicus [7] = test: Compound (125I labeled) was evaluated for the total radioactivity in low-density lipoprotein, at 30 min after intravenous administration.; type: functional; in short: as §2
Rattus norvegicus [8] = test: Compound (125I labeled) was evaluated for the total radioactivity in stacking gel at 30 min after intravenous administration.; type: functional; in short: as §2
Rattus norvegicus [9] = test: (§4) Biodistribution in Rat liver after 30 minutes of iv administration; type: ADME, organism-based; details: in vivo, 0.5 h; in short: as §3
Rattus norvegicus [10] = test: Compound (125I labeled) was evaluated for the total radioactivity in high-density lipoprotein, at 30 min after intravenous administration.; type: functional; in short: as §2
Rattus norvegicus [11] = test: Biodistribution in Rat lung after 30 minutes of iv administration; type: ADME, organism-based; details: in vivo, 0.5 h; in short: as §3
Rattus norvegicus [12] = test: Compound was evaluated for the lipid soluble radioactivity extracted from rat plasma at 0.5 hr after intravenous administration.; type: functional
In short: (§5)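 Liver and plasma taken 0.5 or 24 h after iv dosing of 125I-labeled compound in rats (n = 3-5). Extracted by a modified Folch procedure; value is % lipid (CHCl3/MeOH)-extractable radioactivity ± SEM. Extracts run on TLC in hexane/ethyl acetate 5:2 against unlabeled standard, then 1-cm strips counted to give % parent compound.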

Rattus norvegicus [13] = test: Biodistribution in Rat liver after 24 hours of iv administration; type: ADME, organism-based; details: in vivo; in short: as §3
Rattus norvegicus [14] = test: Biodistribution in Rat blood after 30 minutes of iv administration; type: ADME, organism-based; details: in vivo, 0.5 h; in short: as §3
Rattus norvegicus [15] = test: Biodistribution in Rat lung after 5 minutes of iv administration; type: ADME, organism-based; details: in vivo; in short: as §3
Rattus norvegicus [16] = test: Compound (125I labeled) was evaluated for the total radioactivity in low-density lipoprotein 5 min after intravenous administration.; type: functional; design: concentration or dose not given beside the values; in short: as §2
Rattus norvegicus [17] = test: Compound (125I labeled) was evaluated for the total radioactivity in albumin 5 min after intravenous administration.; type: functional; design: concentration or dose not given beside the values; in short: as §2
Rattus norvegicus [18] = test: Compound was evaluated for the lipid soluble radioactivity extracted from rat liver at 24 hr after intravenous administration.; type: functional; in short: as §5
Rattus norvegicus [19] = test: Biodistribution in Rat heart after 30 minutes of iv administration; type: ADME, organism-based; details: in vivo, 0.5 h; in short: as §3
Rattus norvegicus [20] = test: Biodistribution in Rat blood after 24 hours of iv administration; type: ADME, organism-based; details: in vivo; in short: as §3
Rattus norvegicus [21] = test: Biodistribution in Rat lung after 24 hours of iv administration; type: ADME, organism-based; details: in vivo; in short: as §3
Rattus norvegicus [22] = test: Compound was evaluated for the lipid soluble radioactivity extracted from rat liver at 0.5 hr after intravenous administration.; type: functional; in short: as §5
Rattus norvegicus [23] = test: Biodistribution in Rat liver after 5 minutes of iv administration; type: ADME, organism-based; details: in vivo; in short: as §3
Rattus norvegicus [24] = test: Liver radioactivity after iv administration of compound (5 min) in rats; type: functional, organism-based; in short: as §1
Rattus norvegicus [25] = test: Compound (125I labeled) was evaluated for the total radioactivity in albumin at 30 min after intravenous administration.; type: functional; design: concentration or dose not given beside the values; in short: as §2
Rattus norvegicus [26] = test: Liver radioactivity after iv administration of compound (24 h) in rats; type: functional, organism-based; in short: as §1
Rattus norvegicus [27] = test: Biodistribution in Rat heart after 24 hours of iv administration; type: ADME, organism-based; details: in vivo; in short: as §3
Rattus norvegicus [28] = test: as §4; type: ADME, organism-based; details: in vivo, 0.5 h; in short: as §3; remark: listed apart in the source
Rattus norvegicus [29] = test: Compound was evaluated for the lipid soluble radioactivity extracted from rat plasma at 24 hr after intravenous administration.; type: functional; in short: as §5
Rattus norvegicus [30] = test: Biodistribution in Rat heart after 24 hours of iv administration; per g of tissue; type: ADME, organism-based; details: in vivo; in short: as §3
Rattus norvegicus [31] = test: Biodistribution in Rat liver after 24 hours of iv administration; per g of tissue; type: ADME, organism-based; details: in vivo; in short: as §3
Rattus norvegicus [32] = test: Biodistribution in Rat liver after 5 minutes of iv administration; per g of tissue; type: ADME, organism-based; details: in vivo; in short: as §3
Rattus norvegicus [33] = test: (§6) Biodistribution in Rat liver after 30 minutes of iv administration; per g of tissue; type: ADME, organism-based; details: in vivo, 0.5 h; in short: as §3
Rattus norvegicus [34] = test: Biodistribution in Rat blood after 24 hours of iv administration; per g of tissue; type: ADME, organism-based; details: in vivo; in short: as §3
Rattus norvegicus [35] = test: as §6; type: ADME, organism-based; details: in vivo, 0.5 h; in short: as §3; remark: listed apart in the source
Rattus norvegicus [36] = test: Biodistribution in Rat lung after 24 hours of iv administration; per g of tissue; type: ADME, organism-based; details: in vivo; in short: as §3
Rattus norvegicus [37] = test: Biodistribution in Rat lung after 5 minutes of iv administration; per g of tissue; type: ADME, organism-based; details: in vivo; in short: as §3
Rattus norvegicus [38] = test: Biodistribution in Rat blood after 30 minutes of iv administration; per g of tissue; type: ADME, organism-based; details: in vivo, 0.5 h; in short: as §3
Rattus norvegicus [39] = test: Biodistribution in Rat lung after 30 minutes of iv administration; per g of tissue; type: ADME, organism-based; details: in vivo, 0.5 h; in short: as §3
Rattus norvegicus [40] = test: Biodistribution in Rat heart after 30 minutes of iv administration; per g of tissue; type: ADME, organism-based; details: in vivo, 0.5 h; in short: as §3
Rattus norvegicus [41] = test: Biodistribution in Rat blood after 5 minutes of iv administration; per g of tissue; type: ADME, organism-based; details: in vivo; in short: as §3
Rattus norvegicus [42] = test: Biodistribution in Rat heart after 5 minutes of iv administration; per g of tissue; type: ADME, organism-based; details: in vivo; in short: as §3

SMILES | Radioactivity (Rattus norvegicus [1]) | Total radioactivity (Rattus norvegicus [2]) | Total radioactivity (Rattus norvegicus [3]) | Biodistribution (Rattus norvegicus [4]) | Biodistribution (Rattus norvegicus [5]) | Total radioactivity (Rattus norvegicus [6]) | Total radioactivity (Rattus norvegicus [7]) | Total radioactivity (Rattus norvegicus [8]) | Biodistribution (Rattus norvegicus [9]) | Total radioactivity (Rattus norvegicus [10]) | Biodistribution (Rattus norvegicus [11]) | Extracted (Rattus norvegicus [12]) | Parent compound (Rattus norvegicus [12]) | Biodistribution (Rattus norvegicus [13]) | Total radioactivity (Rattus norvegicus [16]) | Total radioactivity (Rattus norvegicus [17]) | Extracted (Rattus norvegicus [22]) | Parent compound (Rattus norvegicus [22]) | Radioactivity (Rattus norvegicus [24]) | Total radioactivity (Rattus norvegicus [25]) | further results
Nc1c(I)cc(I)c(CCCCCCCCCCCCCCCCC(=O)OCC(COC(=O)CCCCCCCCCCCCCCCCc2c(I)cc(I)c(N)c2I)OC(=O)CCCCCCCCCCCCCCCCc2c(I)cc(I)c(N)c2I)c1I | 38.8 | 32.7% | 7.1% and 6.8% | 4.14% | 0.74% | 6.4% | 15.1% | 3.8% | 5.28% | 28.1% | 0.94% | 70.1% | 29.2% | 0.14% and 0.44% | 32.2% | 20.3% | 50.7% | 15.1% | 54.4 | 46.2% | Biodistribution (Rattus norvegicus [14]): 2.1%; Biodistribution (Rattus norvegicus [15]): 1.08%; Extracted (Rattus norvegicus [18]): 73.4%; Parent compound (Rattus norvegicus [18]): 9.5%; Biodistribution (Rattus norvegicus [19]): 0.92%; Biodistribution (Rattus norvegicus [20]): 0.06%; Biodistribution (Rattus norvegicus [21]): 0.07%; Biodistribution (Rattus norvegicus [23]): 0.52% and 6.68%; Radioactivity (Rattus norvegicus [26]): 3; Biodistribution (Rattus norvegicus [27]): 0.03%; Biodistribution (Rattus norvegicus [28]): 5.28%; Extracted (Rattus norvegicus [29]): 54.2%; Parent compound (Rattus norvegicus [29]): 20.2%
Nc1c(I)cc(I)c(CCCCCCCCCCCC(=O)OCC(COC(=O)CCCCCCCCCCCc2c(I)cc(I)c(N)c2I)OC(=O)CCCCCCCCCCCc2c(I)cc(I)c(N)c2I)c1I | 45.7 | 27.2% | 5.5% and 12.6% | 1.46% | 2.67% | 24.4% | 6.2% | 5.8% | 5.24% | 33.6% | 0.67% |  | 24.1% | 0.1% and 0.71% | 12.7% | 30.2% | 76.5% | 68.8% | 53.8 | 40.6% | Biodistribution (Rattus norvegicus [14]): 0.91%; Biodistribution (Rattus norvegicus [15]): 1.13%; Biodistribution (Rattus norvegicus [19]): 0.65%; Biodistribution (Rattus norvegicus [20]): 0.07%; Biodistribution (Rattus norvegicus [21]): 0.09%; Biodistribution (Rattus norvegicus [23]): 0.6% and 6.94%; Biodistribution (Rattus norvegicus [27]): 0.05%; Biodistribution (Rattus norvegicus [28]): 5.24%
CCCCCCCCCCCCCCCC(=O)OC(COC(=O)CCc1c(I)cc(I)c(N)c1I)COC(=O)CCc1c(I)cc(I)c(N)c1I | 38.4 | 52.8% | 0.2% and 1.2% |  |  | 14.2% | 40.6% | 19% |  | 36.3% |  | 62.9% | 90.6% |  | 27.8% | 5% | 86.2% | 94.2% | 43.1 | 2.8% | Biodistribution (Rattus norvegicus [30]): 0.42%; Biodistribution (Rattus norvegicus [31]): 0.29% and 2.19%; Biodistribution (Rattus norvegicus [32]): 0.5% and 6.19%; Biodistribution (Rattus norvegicus [33]): 5.82%; Biodistribution (Rattus norvegicus [34]): 0.31%; Biodistribution (Rattus norvegicus [35]): 5.82%; Biodistribution (Rattus norvegicus [36]): 0.21%; Extracted (Rattus norvegicus [18]): 83.1%; Parent compound (Rattus norvegicus [18]): 88%; Biodistribution (Rattus norvegicus [37]): 0.75%; Biodistribution (Rattus norvegicus [38]): 4.25%; Biodistribution (Rattus norvegicus [39]): 0.94%; Biodistribution (Rattus norvegicus [40]): 0.56%; Biodistribution (Rattus norvegicus [41]): 3.48%; Radioactivity (Rattus norvegicus [26]): 14.7; Biodistribution (Rattus norvegicus [42]): 0.43%; Extracted (Rattus norvegicus [29]): 63.7%; Parent compound (Rattus norvegicus [29]): 80%
